RTF Ca sens inh – cardiac RTF calcium sensitivity inhibitors, primary screen, biochemical, IANBD-TnC fluorescence, EC70 calcium; IANBD-labeled cardiac RTF, Ca2+ fluorescence; inhibition, % at 7.15 µM; 340,000 compounds, 0.12% hits;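 active = inhibition above the mean inhibition of all tested compounds plus 3 SD, cut at about 17% in these data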;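 also: assay run at fixed EC70 calcium of 1.6 mM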
UCH37 inh – inhibitors of human UCH37 deubiquitinase, primary screen, biochemical, Ub-AMC cleavage, fluorescence | purified proteasome/UCH37 | inhibition, % (test concentration not listed) | 330,000 compounds, 0.33% hits | Ubiquitin carboxyl-terminal hydrolase isozyme L5 (Homo sapiens), Q9Y5K5;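 active = mean inhibition over replicate wells above about 20%, limit read from the data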;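 also: 0% = compound-free wells with enzyme and 100% = wells lacking proteasome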
Target sequence (Q9Y5K5 whole entry, looked up): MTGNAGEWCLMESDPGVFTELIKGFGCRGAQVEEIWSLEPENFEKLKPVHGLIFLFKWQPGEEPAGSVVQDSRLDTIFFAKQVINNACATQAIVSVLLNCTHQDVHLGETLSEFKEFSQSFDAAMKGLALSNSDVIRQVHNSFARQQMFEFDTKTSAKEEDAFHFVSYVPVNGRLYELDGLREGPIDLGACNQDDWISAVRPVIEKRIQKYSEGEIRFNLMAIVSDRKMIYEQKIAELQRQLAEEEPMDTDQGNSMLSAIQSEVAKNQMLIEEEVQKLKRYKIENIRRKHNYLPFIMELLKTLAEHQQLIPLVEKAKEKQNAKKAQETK
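Material: human UCH37 enzyme supplied as purified proteasome complex / Amount: 0.15 nM proteasome as dispensed / Buffer or medium: pH 7.4 Tris-HCl (50 mM) with ovalbumin, ATP-MgCl2, DTT / Times: preincubation 30 min, reaction 25 min, room temperature / Technique: AMC fluorescence from Ub-AMC cleavage, excitation 355 nm, emission 460 nm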
Mot1-301 SUMO – yeast Mot1-301 growth rescue at high temperature, primary screen, SUMOylation pathway inhibitor project, S. cerevisiae, ATP luminescence, 38.5C; S. cerevisiae Mot1-301 growth rescue; percent above DMSO median, 100 means doubled; growth rescue, % at 18.8 µM; 320,000 compounds, 1% hits; AID 2716, 2010;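 active = every valid replicate shows activation above 250% relative to neutral control wells; inactive = the rest, any valid replicate at or below 250%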;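 also: OY570 slx delta 5 strain wells were the positive control but not used for scaling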
ARNT TACC3 PPI – disruptors of ARNT/TACC3 protein interaction, primary screen, biochemical, AlphaScreen, single concentration; Transforming acidic coiled-coil-containing protein 3 (Homo sapiens), Q9Y6A5; AlphaScreen His-ARNT PAS-B/GST-TACC3 binding, luminescence; TACC3 fragment carries E629A point mutation; inhibition, % at 9.99 µM; 390,000 compounds, 0.66% hits;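 active = mean inhibition of replicates at least 50% and at least half of replicates each reaching 50%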;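 also: 0% = complete ARNT plus TACC3 wells and 100% = ARNT alone without TACC3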
Efflux pump mplx – inhibitors of Candida efflux pumps in yeast, primary screen, S. cerevisiae, Nile Red, multiplex; inhibition, % at 10 µM; S. cerevisiae Candida pump triplex; AID 485275, 2010; 330,000 compounds, 0.44% hits;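 active = plate passing quality check with inhibition over a set limit, or well fluorescence over plate mean plus 4 SD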;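 also: Nile Red retained in pooled yeast measured as flow cytometry median fluorescence; 0% = buffer negative control and 100% = Enniatin B positive control; higher means more Nile Red kept so more efflux inhibition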
cardiac RTF act – cardiac RTF calcium sensitivity activators, primary screen, biochemical, IANBD-TnC fluorescence, EC20 calcium | 340,000 compounds, 0.24% hits | Troponin I, cardiac muscle (Homo sapiens) + Troponin T, cardiac muscle (Homo sapiens) + … | AID 493008, 2010 | activation, % at 7.2 µM | IANBD-labeled TnC RTF fluorescence at EC20 calcium; 0% EC20 calcium, 100% full calcium;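 active = activation above the mean over all tested compounds plus 3 SD, cut at about 30% in these data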;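 also: rise in fluorescence read as greater calcium sensitivity of cardiac thin filaments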
ARNT Alpha ctr – AlphaScreen signal interference compounds, dose response, artefact control for ARNT-TACC3 interaction inhibitor project, biochemical, luminescence, cherry-pick. shares compounds with ARNT TACC3 PPI. His-ARNT PASB-GST AlphaScreen artifact counter-screen. AC50, µM (titrated, usually from 68 µM), for the others: at the top dose activity change, negative = signal decrease. 1,200 compounds, 50% hits. AID 651705, 2012;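 active = every separate test run was called active for a drop in luminescence, with AC50 within twice the top valid dose, actives reach about 71 µM in these data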
* hit, by the source's call; i = inactive; . = not tested or not shown; + = active, no number; ! = not confirmed by another sample; [ ] = dose if it differs, or a comment. Rows were chosen to be rich in hits. Some 2.1% of all compounds tested hit in one or more screens of this group.

SMILES	RTF Ca sens inh	UCH37 inh	Mot1-301 SUMO	ARNT TACC3 PPI	Efflux pump mplx	cardiac RTF act	ARNT Alpha ctr
C/C(=N\NC(=O)C(c1ccccc1)c1ccccc1)c1ccc(O)cc1	-3.9	.	7.5	59.6*	0.1	-2.5	-14.7%
COc1ccc(-n2cccc2/C=C2/NC(=O)N(c3cccc(Cl)c3)C2=O)cc1	2.6	-1.1	-7.1	-4.2	0.0	-0.7	.
NS(=O)(=O)c1ccc(CCNC(=O)c2ccc3c(c2)OCO3)cc1	-14.0	5.0	125.7	41.4*	-0.1	-0.2	4.6%
COc1ccc(NC(=O)N[C@@H]2CC[C@H](CCn3cc(-c4ccccn4)nn3)O[C@H]2CO)cc1	.	.	.	59.4*	.	.	50.1µM*
O=C(CSc1nnc(-c2ccccn2)o1)Nc1ccccc1C(F)(F)F	-9.3	-0.8	-4.9	54.8*	0.3	2.5	-12.5%
NN=CC(=NNc1ccc(Cl)cc1)C(=O)c1ccncc1	.	8.8	.	.	.	.	.
O=C(Nc1cn2ccccc2n1)c1cc(-c2ccccc2)on1	.	.	.	.	.	.	-6.8%[38 µM]
CC(=O)Oc1ccccc1N(C(C)=O)S(=O)(=O)c1ccc2ccccc2c1	-3.5	0.4	8.8	5.9	0.0	0.9	.
c1ccc(-c2nnc(-c3ccccn3)nc2N2CCC(c3ccccc3)C2)cc1 (centres undefined)	.	.	.	.	.	.	4.76µM*
Cc1ccc(-n2c(C)cc(/C=C3\SC(=O)NC3=O)c2C)cc1	-1.0	4.1	10.3	-9.3	-0.2	0.8	.
O=c1[nH]c(N2CCOCC2)cc2ccccc12	-22.5	-107.6	5.6	40.6*	-0.1	-0.1	-8.0%
CC(=O)N1CCN(S(=O)(=O)c2ccc(C)cc2)C1C(C)C (centres undefined)	0.6	2.2	56.5	-0.7	0.0	-0.5	.
Cn1c(=O)n(C)c2cc(C=NNC(=S)NCc3ccccc3)ccc21	.	6.5	.	.	.	.	.
CCOC(=O)C1(CCOC)CCN(Cc2cnc(-c3cccc(C)c3)nc2)CC1	11.7	3.2	-2.4	-4.5	0.1	-4.5	.
CCN1/C(=C/C=C/c2sc3ccccc3[n+]2CC)Sc2ccccc21	-7.0	2.7	-1.9	15.3	0.3	18.9	.
CC(=NO)c1ccco1	.	0.0	.	.	.	.	.
O=c1cc(N/N=C/c2ccccc2)[nH]c(=O)[nH]1	-2.6	.	-10.8	20.3*	0.2	5.7	1.2%
CC(C)C(=O)NC(c1cccc([N+](=O)[O-])c1)c1ccc2cccnc2c1O (centres undefined)	0.6	5.2	12.5	63.0*	0.0	-3.6	16.8µM*
COCCNC(=S)NN=C(C)c1ccc(OC)cc1	.	4.8	.	.	.	.	.
CN1CCN(c2ccc([N+](=O)[O-])cc2C=NNC(=O)c2ccc(F)cc2)CC1	.	10.9	.	.	.	.	.
CCc1c(C)sc(NC(=O)C2CC(c3c(F)cccc3Cl)=NO2)c1C#N (centres undefined)	-6.5	0.0	-23.7	+	0.0	1.0	2.9%
O=C(c1ccccn1)N1CC[C@@H]2[C@H](CO)Nc3ccc(Br)cc3[C@@H]21	.	.	.	77.2*	.	.	44.9µM*
O=C(NN=Cc1ccccc1[N+](=O)[O-])c1ccc(COc2ccccc2-c2ccccc2)cc1	.	5.9	.	.	.	.	.
COc1cc(CNCc2cccs2)ccc1OCc1ccccc1	-11.1	0.4	-0.5	2.9	-0.1	-4.3	.
O=C(Nc1ccc2nc(-c3ccccn3)[nH]c2c1)C1CCCCC1	-11.8	-46.2	i	59.5*	-0.2	-4.3	-7.4%
SMILES	RTF Ca sens inh	UCH37 inh	Mot1-301 SUMO	ARNT TACC3 PPI	Efflux pump mplx	cardiac RTF act	ARNT Alpha ctr
O=C(CC(NCc1ccccn1)C(=O)O)Nc1ccccc1Cl (centres undefined)	-11.6	0.5	280.0	51.1*	0.9	8.6	13.5µM*
Cc1nc2ncccn2c1-c1csc(Nc2ccc(O)cc2)n1	-24.6	4.4	.	68.3*	.	4.3	21.7µM*
Cc1onc(-c2ccccc2)c1C(=O)NN=Cc1ccc(O)c([N+](=O)[O-])c1	.	15.1	.	.	.	.	.
CC(=NNC(=O)CC1N=C(Cc2ccccc2)NNC1=O)c1ccncc1 (centres undefined)	.	5.8	.	.	.	.	.
O=C(Nc1nc(-c2ccccc2)cs1)c1cc(-c2ccccc2)on1	.	.	.	.	.	.	-2.4%[38 µM]
O=C(NN=Cc1cc2ccccc2nc1Cl)c1ccncc1	.	-42.6	.	.	.	.	.
Nc1ccc(C(=O)Nc2ccc3c(O)cc(S(=O)(=O)O)cc3c2)cc1	-7.0	3.9	.	69.3*	.	2.8	-34.1%
CC(=O)NC(c1ccc(Cl)cc1Cl)c1ccc2cccnc2c1O (centres undefined)	2.2	.	i	66.3*	0.2	-0.7	21.5µM*
COC(=O)c1ccc(C(=O)O)nc1	1.5	1.8	-9.6	52.6*	-0.1	12.7	-15.0%
CC(=NNc1cccc2cccnc12)c1ccc(N)cc1	.	5.3	.	.	.	.	.
CC(=O)NC(c1ccc2ccccc2c1)c1ccc2cccnc2c1O (centres undefined)	-1.4	.	-6.2	61.7*	0.0	1.0	15.3µM*
Cc1ccc(C(=O)Oc2ccccc2N2C(=O)C3CCC(C)CC3C2=O)cc1 (centres undefined)	2.8	-0.5	-8.1	-3.4	-0.1	3.5	.
Cc1cc(C)nc(N=C(NC(=O)Nc2cccc(Cl)c2)Nc2ccccc2)n1	.	-0.6	.	.	.	.	.
CCOC(=O)/C(C#N)=N/Nc1c(C)n(C)n(-c2ccccc2)c1=O	.	11.1	-6.5	.	-0.1	.	.
c1ccc(-c2nnc(-c3ccccn3)nc2N2CCC(N3CCOCC3)CC2)cc1	.	.	.	.	.	.	0.921µM*
NC(=O)CSc1nnc(-c2ccc(O)cc2)n1Cc1ccco1	-1.2	1.7	94.3	38.4*	0.0	-1.5	27.8µM*
COc1cc(CNCc2ccccn2)ccc1OCc1c(Cl)cccc1Cl	-8.7	2.9	4.8	56.4*	0.1	-2.0	-35.8%
CCCN(C(=O)Cc1nc(N)n[nH]1)C1(C(=O)Nc2ccccc2C)CCCCC1	0.3	24.6*	74.2	50.3*	0.1	-3.9	-13.2%
c1ccc(-c2nnc(-c3ccccn3)nc2N2CCN(c3ccncc3)CC2)cc1	.	.	.	.	.	.	2.14µM*
Cc1cccc(NN=Cc2ccccc2O)c1	.	0.0	.	.	.	.	.
COc1ccc(NC(=O)c2cnn(-c3ccccc3)c2C)cc1	1.9	4.2	-17.0	-11.1	-0.2	-7.9	.

Bioassay records deposited in PubChem BioAssay by several laboratories.
